# Compound activity as filed in PubChem BioAssay.
# Shown are actives, neighbours in structure and some others; about 2.6% of the full set was active somewhere.
# Platelet DG rel = inhibitors of platelet dense granule secretion, primary screen, cell-based, MLPCN, human platelets. inhibition, %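 (compounds screened at 7.5 µM in platelet-rich plasma)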. hit rate 0.22% among 300,000. human platelet-rich plasma, SFLLRN dense granule ATP release, luminescence. AID 1663, 2009;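 active = mean replicate score, as percent of positive control, at or above 50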
# TAAR1 ag = human TAAR1 agonists, primary screen, Fluo-8 calcium fluorescence, CHO RD-HGA16 cells; vehicle wells 0%, saturating PEA agonist 100%; activation, % at 3 µM; hit rate 0.99% among 360,000; AID 624467, 2012;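 active = activation above the mean activation of all test compounds in the run plus 3 SD, cut at about 38% in these data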
# Target sequence (Q96RJ0 whole entry, looked up): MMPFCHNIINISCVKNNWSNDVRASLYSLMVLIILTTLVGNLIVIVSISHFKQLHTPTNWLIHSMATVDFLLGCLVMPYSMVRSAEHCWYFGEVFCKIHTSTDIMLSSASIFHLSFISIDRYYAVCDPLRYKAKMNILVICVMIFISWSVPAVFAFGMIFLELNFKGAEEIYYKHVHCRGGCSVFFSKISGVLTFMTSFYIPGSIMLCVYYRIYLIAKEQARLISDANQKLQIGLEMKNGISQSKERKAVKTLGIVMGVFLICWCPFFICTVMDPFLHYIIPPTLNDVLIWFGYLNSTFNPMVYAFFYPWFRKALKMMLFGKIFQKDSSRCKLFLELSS
#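 System: CHO-derived RD-HGA16 cells with stable Gα16 and human TAAR1 / Times: 17-24 h plating, Fluo-8 75 min 37 °C, 30 min RT / Technique: calcium-sensitive Fluo-8 signal, excitation 470-495, emission 515-575 nm / Measure: % activation relative to PEA EC100 response / Benchmarks: DMSO and PEA EC100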
# VLA-4 inh = inhibition in human VLA-4 binding assay, primary screen, VLA-4 allosteric modulator project, MLPCN library, flow cytometry, VLA-4 expressing cells; Integrin alpha-4 (Homo sapiens), P13612; ligand binding flow cytometry; inhibition, % (about 7 µM as worked out from the volumes in the protocol); hit rate 0.2% among 330,000; AID 2557, 2010; in the data active = inhibition above about 50%
# Rce1 inhib = yeast Rce1p protease inhibitors, primary screen, biochemical, fluorescence, cell-free homogeneous | yeast membranes, quenched prenylated peptide cleavage fluorescence | CAAX prenyl protease 2 (Saccharomyces cerevisiae (strain ATCC 204508 / S288c)), Q03530 | calls only | hit rate 0.27% among 290,000 | AID 2563, 2010;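 active = fall in fluorescence gain of 50% or more versus controls, with final raw signal at or below 3038400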;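 note: plate controls were neutral control wells for no effect and wells lacking membranes for full effect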
# Target sequence (Q03530 whole entry, looked up): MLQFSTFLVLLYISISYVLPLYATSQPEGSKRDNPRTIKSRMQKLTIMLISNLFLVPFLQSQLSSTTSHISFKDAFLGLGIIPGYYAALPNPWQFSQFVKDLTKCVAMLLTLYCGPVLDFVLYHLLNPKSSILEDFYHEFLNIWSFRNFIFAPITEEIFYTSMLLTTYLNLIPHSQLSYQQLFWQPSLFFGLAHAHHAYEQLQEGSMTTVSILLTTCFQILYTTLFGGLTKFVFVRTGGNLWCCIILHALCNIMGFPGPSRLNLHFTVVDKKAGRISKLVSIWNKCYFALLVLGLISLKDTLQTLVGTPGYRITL
# TAAR1 antagonist = human TAAR1 antagonists, primary screen, Fluo-8 calcium fluorescence, CHO RD-HGA16 cells | Trace amine-associated receptor 1 (Homo sapiens), Q96RJ0 | antagonist | inhibition, % at 3 µM | hit rate 1.5% among 360,000 | AID 624466, 2012;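 active = inhibition above a per-plate cutoff, the mean inhibition of test compounds on that plate plus 3 SD, cut at about 49% in these data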;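 note: 0% = DMSO plus EC80 beta-PEA response and 100% = DMSO alone without agonist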
#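 Test system: RD-HGA16 CHO cells with stable hTAAR1 and Gα16 / Probe or stimulus: EC80 β-phenethylamine stimulus / Times: seeding 17-24 h prior, 75-min 37 °C, 30-min RT dye loading / Detection: Fluo-8 calcium-sensitive fluorescence / Read-out basis: % inhibition scaled between DMSO and EC80 PEA controls / Repeats: singlicate, one well per test compound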
# Numbers without * were called inactive; i = inactive; / = no result shown; + = active, no number.
SMILES,Platelet DG rel,TAAR1 ag,VLA-4 inh,Rce1 inhib,TAAR1 antagonist
COc1ccccc1CNC(=O)c1ccccc1NC(=O)C1=C(C)OCCS1,7,6,-2,i,40
CC(/C=N\NC(=O)CN1CCN(S(=O)(=O)c2ccc(C)cc2)CC1)=C\c1ccccc1,-3,5,7,+,10
C=CCOc1ccc(/C=C2/C(=O)ON=C2C)cc1OC,8,38*,2,i,18
COCCOC(=O)c1c(C)nc(SCC(=O)Nc2cccc3ccccc23)c(C#N)c1-c1ccco1,-7,2,3,/,51*
O=C(NCC1CCCO1)C(c1cccs1)N(Cc1cccs1)C(=O)Cn1nnc(-c2cccs2)n1 (centres undefined),/,14,-8,/,49*
CCCCCn1c(=O)c(-c2nc3ccccc3[nH]2)c(O)c2ccccc21,-1,-1,-9,+,3
CC12CCC(=O)C=C1CCC1C2C(O)CC2(C)C1CCC2(O)C(=O)COC(=O)COCC(=O)O (centres undefined),/,1,/,/,-18
O=C(NCC1CC1)c1cc(-c2ccccc2)nn1CC1CC(c2cccc([N+](=O)[O-])c2)=NO1 (centres undefined),-3,10,/,+,46
COc1ccc(N2CCN(CCC(=O)c3ccc4ccccc4c3)CC2)cc1,2,13,3,i,-6
CCOC(=O)C1=C(COC(=O)Cc2ccccc2)NC(=O)NC1C (centres undefined),-3,5,5,i,5
CN1CCN(C(=S)NC(=O)c2ccccc2Cl)CC1,-8,4,1,+,-22
CCC1(c2ccc(OC)cc2)NC(=O)N(CC(=O)c2ccc3c(c2)OCCO3)C1=O (centres undefined),/,38*,1,/,0
COc1ccccc1-c1nnc2sc(-c3ccc(N(C)C)cc3)nn12,-4,-2,23,+,0
O=C(NCCc1ccccc1)C(=O)NCC1OCCN1S(=O)(=O)c1ccc(Cl)cc1 (centres undefined),2,14,6,i,-5
N=C(N)SCCc1cccc(CCSC(=N)N)c1,1,1,5,i,5
CCS(=O)(=O)Nc1c(C(=O)OC)[nH]c2ccccc12,1,10,1,i,2
COc1cc(/C=C/c2ccc3cccc(OC)c3n2)c(OC(C)=O)c([N+](=O)[O-])c1,5,7,11,i,49*
C#Cc1ccccc1OCCCN1CCC(C(O)(c2ccccc2)c2ccccc2)CC1,/,40*,/,/,51*
COC(=O)N/N=C/c1cn(CCOc2ccc(OC)cc2)c2ccccc12,-2,1,6,i,50*
COc1ccc(C(=O)NNC(=O)CCc2ccccc2OC)cc1,0,-1,-5,i,-22
COCC(=O)O[C@]1(CCN(C)CCCc2nc3ccccc3[nH]2)CCc2cc(F)ccc2[C@@H]1C(C)C,-2,41*,18,i,41
COc1ccc2[nH]c3c(c2c1)CCNC3=O,-3,12,26,i,7
Cc1ccccc1C(=O)/C=C1/SCC(=O)N1C,-2,17,-103,i,0
N=c1oc2cc(O)ccc2cc1C(=O)Nc1nc2ccccc2s1,4,6,-78,+,-12
Cc1c(Cl)cccc1NC(=O)Cn1cccc1,-2,11,5,i,10
SMILES,Platelet DG rel,TAAR1 ag,VLA-4 inh,Rce1 inhib,TAAR1 antagonist
Cc1ccc(Oc2nc3ccccn3c(=O)c2/C=C(\C#N)C(=O)NC2CCS(=O)(=O)C2)c(C)c1 (centres undefined),51*,3,4,i,-18
N=c1n(Cc2ccccc2)c2ccccc2n1CC(O)COc1ccc(Cl)cc1Cl (centres undefined),5,47*,/,i,23
COc1ccc(C2=CC(=O)OC3(CCCCC3)O2)cc1,-12,12,5,i,-5
Cc1cc(C)cc(Nc2ccc(C(=O)O)cc2N)c1,-17,7,12,+,2
CCOC(=O)CC1C(=O)NCCN1C(=O)c1cc2c(=O)n3cccc(C)c3nc2s1 (centres undefined),-5,0,-8,+,-5
CS(=O)(=O)c1ccc(C(=O)OCC(=O)N(CCc2ccccc2)Cc2ccccc2)cc1,11,/,3,+,/
COC(C/C=C\C(=O)[C@H](C)OCc1ccccc1)OC,2,0,/,+,-1
CCOc1ccccc1OCC(=O)Nc1cccc(S(=O)(=O)N2CCCCCC2)c1,-7,4,-4,i,58*
COc1ccccc1-c1cc(C(F)(F)F)nc(S(=O)(=O)CCCC(=O)NCc2ccc(F)cc2)n1,14,0,25,+,0
COc1ccccc1C(=O)Oc1cc(N)n(S(=O)(=O)c2ccccc2)n1,-3,10,7,i,-1
COC(=O)c1cc2c(c3c4cc(F)ccc4n(S(=O)(=O)c4ccccc4)c13)C(=O)N(Cc1ccco1)C2,/,1,/,/,-8
CC(C)c1cccc(-c2csc(C(C)(O)c3cccc(F)c3)n2)c1 (centres undefined),/,-1,/,/,20
S=C(Nc1ccc(Cl)cc1)NC1CCN(Cc2ccccc2)CC1,5,50*,7,i,21
O=C(N/N=C\c1cc(Br)cs1)c1ccncc1,3,14,-6,i,2
COc1ccccc1Nc1ccc(NC(=O)c2cccc([N+](=O)[O-])c2C)cc1,6,-1,14,i,51*
Cc1ccc(NC(=O)C2(C)CCN2CCc2ccccc2)cc1 (centres undefined),/,1,/,/,10
Nc1ccc2cc3[nH]c4cc(N)ccc4c3nc2c1,/,78*,/,/,63*
NC(CCc1ccccc1)c1csc(NC(=O)NCC2CCCCC2)n1 (centres undefined),/,23,/,/,20
CN(C)CCCN(C(=O)c1ccc2c(c1)CCCC2)c1nc2cc3c(cc2s1)OCO3,-5,41*,-14,i,-7
Cc1cc(C)c(CN2CCN(C(=O)Cn3cnc(C(=O)Nc4ccc(C)c(C)c4)n3)CC2)c(C)c1,/,27,/,/,56*
CCOc1cc(NCc2ccccc2)c2ncn(C(C)C)c2c1,/,44*,14,/,-6
Nc1nonc1-n1nnc(C(=O)N/N=C/c2ccc(F)cc2)c1-c1ccc2c(c1)OCO2,17,12,-5,i,-24
CN(Cc1ccc(OC(F)F)cc1)C(=O)c1cccc(S(=O)(=O)N2CCN(Cc3ccccc3)CC2)c1,/,5,/,/,49*
C=CC[C@@H](CC(=O)N(CCO)Cc1ccccc1)C(=O)NCCOC(=O)[C@@H](CC=C)Cc1ccc(F)cc1,/,5,4,/,-9
O=C(NC(c1ccc2c(c1)OCO2)c1ccccn1)C1CCN(CCOc2ccccc2)CC1 (centres undefined),/,4,/,/,-9
